Experimental data as given in ChEMBL document CHEMBL4138066, “Synthesis and evaluation of small molecules bearing a benzyloxy substituent as novel and potent monoamine oxidase inhibitors” (Medchemcomm, 2017).

Legend:
[1] = molecular target: T1, MAO-A (amine oxidase [flavin-containing] A) (Homo sapiens, UniProt P21397); experiment: Inhibition of human MAOA at 100 uM incubated for 15 mins using p-tyramine substrate by Amplex red reagent based fluorescence assay; conditions: human MAOA enzyme, probe p-tyramine
T1 sequence (P21397 whole entry): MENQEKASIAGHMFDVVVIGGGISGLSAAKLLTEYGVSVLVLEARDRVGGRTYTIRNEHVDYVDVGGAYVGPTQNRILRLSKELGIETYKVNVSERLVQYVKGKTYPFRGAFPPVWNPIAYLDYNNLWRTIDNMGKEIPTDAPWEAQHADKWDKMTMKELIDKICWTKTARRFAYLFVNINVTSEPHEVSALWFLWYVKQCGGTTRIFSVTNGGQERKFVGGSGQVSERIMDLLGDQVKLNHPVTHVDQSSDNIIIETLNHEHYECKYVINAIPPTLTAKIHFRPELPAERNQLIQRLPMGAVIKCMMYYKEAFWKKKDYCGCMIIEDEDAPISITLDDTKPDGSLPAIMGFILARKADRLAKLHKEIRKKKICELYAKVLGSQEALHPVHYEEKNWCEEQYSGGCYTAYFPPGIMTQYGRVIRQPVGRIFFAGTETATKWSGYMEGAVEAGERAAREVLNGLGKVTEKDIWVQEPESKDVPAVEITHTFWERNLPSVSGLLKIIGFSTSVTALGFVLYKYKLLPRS
How it was run: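 hMAO-A was tested at a single concentration of 100 μM, with iproniazid as reference inhibitor.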

[2] = species on record: Homo sapiens; experiment: Selectivity index, ratio of IC50 for human MAOA to IC50 for human MAOB
How it was run: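 Selectivity index was computed as IC50 (MAO-A)/IC50 (MAO-B), each IC50 being the mean of three experiments.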

[3] = molecular target: T2, Amine oxidase [flavin-containing] B (Homo sapiens, UniProt P27338); experiment: Inhibition of human MAOB incubated for 15 mins using p-tyramine substrate by Amplex red reagent based fluorescence assay
T2 sequence (P27338 whole entry): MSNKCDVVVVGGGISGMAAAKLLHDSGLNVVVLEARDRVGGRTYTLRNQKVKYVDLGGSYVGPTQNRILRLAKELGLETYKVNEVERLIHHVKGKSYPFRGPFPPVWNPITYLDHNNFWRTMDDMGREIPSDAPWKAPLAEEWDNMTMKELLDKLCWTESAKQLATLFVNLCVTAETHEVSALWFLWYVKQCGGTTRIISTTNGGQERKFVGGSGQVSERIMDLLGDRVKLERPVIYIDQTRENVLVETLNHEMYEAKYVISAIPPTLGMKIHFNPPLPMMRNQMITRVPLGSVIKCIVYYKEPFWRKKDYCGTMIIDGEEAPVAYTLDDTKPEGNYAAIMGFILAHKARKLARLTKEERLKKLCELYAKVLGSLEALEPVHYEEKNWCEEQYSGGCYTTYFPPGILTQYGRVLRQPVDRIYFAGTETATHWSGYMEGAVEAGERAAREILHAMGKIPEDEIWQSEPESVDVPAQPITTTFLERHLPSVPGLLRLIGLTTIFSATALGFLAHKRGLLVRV

[4] = molecular target: T3, Amine oxidase [flavin-containing] A (Homo sapiens, UniProt P21397); experiment: Inhibition of human MAOA incubated for 15 mins using p-tyramine substrate by Amplex red reagent based fluorescence assay
T3 sequence (P21397 whole entry): T1 sequence (P21397 whole entry)
How it was run: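 IC50 against hMAO-A is reported as mean ± SEM of three experiments, with iproniazid as reference.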

[5] = molecular target: T2, Amine oxidase [flavin-containing] B; experiment: Reversible inhibition of human MAOB at 2 fold enzymatic IC50 level pre-incubated for 15 mins using p-tyramine substrate and measured after 15 mins by Amplex red reagent based fluorescence assay; conditions: 0.25 h
[6] = molecular target: T2, Amine oxidase [flavin-containing] B; experiment: Reversible inhibition of human MAOB at 2 fold enzymatic IC50 level pre-incubated for 60 mins using p-tyramine substrate and measured after 15 mins by Amplex red reagent based fluorescence assay; conditions: 0.25 h
[7] = test system: SH-SY5Y; experiment: Cytotoxicity in human SH-SY5Y cells assessed as reduction in cell viability at 3 to 50 uM incubated for 48 hrs by MTT assay; assay type: cell-based
How it was run: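 SH-SY5Y cells were exposed to various concentrations of test compound for 48 h, then viability was read by MTT assay. Results are expressed as percentage of control cells, mean ± SD of three independent experiments.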

[8] = molecular target: T2, Amine oxidase [flavin-containing] B; experiment: Competitive inhibition of human MAOB at 0.095 to 0.38 uM using 50 to 500 uM p-tyramine substrate by Amplex red reagent dependent fluorescence assay based Lineweaver-Burk plot analysis
How it was run: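 Kinetics were run as Michaelis-Menten experiments. Rates were measured at five p-tyramine concentrations (50-500 μM), with four inhibitor concentrations (0, 0.095, 0.19 and 0.38 μM). Inhibition type was assigned from overlaid double-reciprocal Lineweaver-Burk plots.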

[9] = molecular target: T2, Amine oxidase [flavin-containing] B; experiment: Reversible inhibition of human MAOB at 2 fold enzymatic IC50 level pre-incubated for 30 mins using p-tyramine substrate and measured after 15 mins by Amplex red reagent based fluorescence assay; conditions: 0.25 h
[10] = molecular target: T2, Amine oxidase [flavin-containing] B; experiment: Reversible inhibition of human MAOB at 2 fold enzymatic IC50 level pre-incubated for 0 mins using p-tyramine substrate and measured after 15 mins by Amplex red reagent based fluorescence assay; conditions: 0.25 h
[11] = molecular target: T2, Amine oxidase [flavin-containing] B; experiment: Reversible inhibition of human MAOB at 2 fold enzymatic IC50 level pre-incubated for 0 to 60 mins using p-tyramine substrate and measured after 15 mins by Amplex red reagent based fluorescence assay; conditions: 0.25 h

Row | Structure (SMILES) | inhibition at 0.25 h, 100 µM [1] [%] | Ratio IC50 [2] | IC50 [3] [µM] | IC50 [4] [µM] | further results
1 | COc1cccc(OCc2ccc(Br)cc2)c1 | 25 | > 11.6 | 8.63 | – | –
2 | COc1cccc(OCc2cccc(Br)c2)c1 | 22 | > 5.2 | 19.3 | – | –
3 | COc1cccc(OCc2ccc(C)cc2)c1 | 26 | > 6.8 | 14.6 | – | –
4 | COc1cccc(OCc2cccc(F)c2)c1 | 19 | > 8.1 | 12.3 | – | –
5 | COc1cccc(OCc2cccc(C)c2)c1 | 23 | > 9.2 | 10.9 | – | –
6 | Brc1cccc(OCc2ccccc2)c1 | 23 | > 36.6 | 2.73 | – | –
7 | COc1cccc(OCc2ccc(F)cc2)c1 | 22 | > 6.4 | 15.6 | – | –
8 | Cc1cccc(COc2cccc(C=O)c2)c1 | – | 17.7 | 2.91 | 51.6 | –
9 | O=Cc1cccc(OCc2ccccc2)c1 | – | 23.3 | 1.96 | 45.6 | –
10 | Cc1ccc(COc2cccc(Br)c2)cc1 | 24 | > 65.4 | 1.53 | – | –
11 | Cc1ccc(COc2cccc(C=O)c2)cc1 | – | 25.6 | 2.53 | 64.8 | –
12 | COc1cccc(OCc2ccccc2)c1 | 25 | > 6.3 | 15.8 | – | –
13 | Cc1cccc(COc2cccc(Br)c2)c1 | 43 | > 50.5 | 1.98 | – | –

The next compounds have a lower IC50 [3] than those just listed; values first:

Row | inhibition at 0.25 h, 100 µM [1] [%] | Ratio IC50 [2] | IC50 [3] [µM] | IC50 [4] [µM] | Structure (SMILES) | further results
14 | 37 | > 94.3 | 1.06 | – | Fc1cccc(COc2cccc(Br)c2)c1 | –
15 | 27 | > 132 | 0.76 | – | Brc1cccc(COc2cccc(Br)c2)c1 | –
16 | – | 53.2 | 0.53 | 28.2 | O=Cc1cccc(OCc2cccc(Br)c2)c1 | –
17 | 30 | – | 0.35 | – | Brc1ccc(COc2cccc(Br)c2)cc1 | inhibition (INH) [5]: 44.9%; inhibition (INH) [6]: 49.2%; Activity [7]: Non-Toxic; inhibition (INH) [8]: Active; inhibition (INH) [9]: 48.6%; inhibition (INH) [10]: 44.8%; inhibition (INH) [11]: Active
18 | 31 | > 172 | 0.58 | – | Fc1ccc(COc2cccc(Br)c2)cc1 | –
19 | – | 45.7 | 0.93 | 42.5 | O=Cc1cccc(OCc2ccc(F)cc2)c1 | –
20 | – | – | 0.19 | 27.9 | O=Cc1cccc(OCc2ccc(Br)cc2)c1 | inhibition (INH) [5]: 45.8%; inhibition (INH) [6]: 49.5%; Activity [7]: Non-Toxic; inhibition (INH) [9]: 49.9%; inhibition (INH) [10]: 46.4%; inhibition (INH) [11]: Active
21 | – | 53.1 | 1.21 | 64.2 | O=Cc1cccc(OCc2cccc(F)c2)c1 | –
